Key:
Canis familiaris [1] = test: Heart rate was determined by intraduodenal administration of two dosages of 30 mg/kg of compound in anesthetized dogs. Value was reported for experiment 1; type: functional, Canis lupus familiaris
How it was run: (§1)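 Anesthetized dogs; compound given intraduodenally, generally as two doses, the second a cumulative (high) dose. LV functional refractory period and conduction time measured 15, 30 and 45 min after dosing; heart rate and blood pressure measured during nonpacing intervals. Values are % change from control, given per individual animal. Active if FRP or CT prolonged by ≥12%.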

Canis familiaris [2] = test: Heart rate was determined by intraduodenal administration of two dosages of 30 mg/kg of compound in anesthetized dogs. Value was reported for experiment 2; type: functional, Canis lupus familiaris; how it was run: as §1
Canis familiaris [3] = test: Heart rate was determined by intraduodenal administration of two dosages of 30 mg/kg of compound in anesthetized dogs. Value was reported for experiment 3; type: functional, Canis lupus familiaris; how it was run: as §1
Canis familiaris [4] = test: Conduction time was determined by intraduodenal administration of 30 mg/kg (high dose) of compound in anesthetized dogs. Value was reported for experiment 1; type: functional, Canis lupus familiaris; how it was run: as §1
Canis familiaris [5] = test: Conduction time was determined by intraduodenal administration of 30 mg/kg (high dose) of compound in anesthetized dogs. Value was reported for experiment 2; type: functional, Canis lupus familiaris; how it was run: as §1
Canis familiaris [6] = test: Conduction time was determined by intraduodenal administration of 30 mg/kg (high dose) of compound in anesthetized dogs. Value was reported for experiment 3; type: functional, Canis lupus familiaris; how it was run: as §1
Canis familiaris [7] = test: Conduction time was determined by intraduodenal administration of 10 mg/kg (low dose) of compound in anesthetized dogs. Value was reported for experiment 1; type: functional, Canis lupus familiaris; how it was run: as §1
Canis familiaris [8] = test: Conduction time was determined by intraduodenal administration of 10 mg/kg (low dose) of compound in anesthetized dogs. Value was reported for experiment 2; type: functional, Canis lupus familiaris; how it was run: as §1
Canis familiaris [9] = test: Conduction time was determined by intraduodenal administration of 10 mg/kg (low dose) of compound in anesthetized dogs. Value was reported for experiment 3; type: functional, Canis lupus familiaris; how it was run: as §1
Canis familiaris [10] = test: Heart rate was determined by intraduodenal administration of two dosages of 10 mg/kg of compound in anesthetized dogs. Value was reported for experiment 1; type: functional, Canis lupus familiaris; how it was run: as §1
Canis familiaris [11] = test: Heart rate was determined by intraduodenal administration of two dosages of 10 mg/kg of compound in anesthetized dogs. Value was reported for experiment 2; type: functional, Canis lupus familiaris; how it was run: as §1
Canis familiaris [12] = test: Heart rate was determined by intraduodenal administration of two dosages of 10 mg/kg of compound in anesthetized dogs. Value was reported for experiment 3; type: functional, Canis lupus familiaris; how it was run: as §1
Canis familiaris [13] = test: Left ventricular refractory period was determined by intraduodenal administration of 10 mg/kg (low dose) of compound in anesthetized dogs. Value was reported for experiment 1; type: functional, Canis lupus familiaris, Cardiac ventricle
How it was run: (§2)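 Anesthetized dogs received two intraduodenal doses, the second cumulative (low dose/high dose). Left ventricular FRP and CT were measured 15, 30 and 45 min after dosing. Heart rate and mean blood pressure were taken during nonpacing intervals. Values are percent change from control. The vehicle was 5% dextrose in water/tragacanth. Activity was defined as ≥12% prolongation of FRP or CT.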

Canis familiaris [14] = test: Left ventricular refractory period was determined by intraduodenal administration of 10 mg/kg (low dose) of compound in anesthetized dogs. Value was reported for experiment 2; type: functional, Canis lupus familiaris, Cardiac ventricle; how it was run: as §2
Canis familiaris [15] = test: Left ventricular refractory period was determined by intraduodenal administration of 10 mg/kg (low dose) of compound in anesthetized dogs. Value was reported for experiment 3; type: functional, Canis lupus familiaris, Cardiac ventricle; how it was run: as §2
Canis familiaris [16] = test: Left ventricular refractory period was determined by intraduodenal administration of 30 mg/kg (high dose) of compound in anesthetized dogs. Value was reported for experiment 1; type: functional, Canis lupus familiaris, Cardiac ventricle; how it was run: as §2
Canis familiaris [17] = test: Left ventricular refractory period was determined by intraduodenal administration of 30 mg/kg (high dose) of compound in anesthetized dogs. Value was reported for experiment 2; type: functional, Canis lupus familiaris, Cardiac ventricle; how it was run: as §2
Canis familiaris [18] = test: Left ventricular refractory period was determined by intraduodenal administration of 30 mg/kg (high dose) of compound in anesthetized dogs. Value was reported for experiment 3; type: functional, Canis lupus familiaris, Cardiac ventricle; how it was run: as §2
Canis familiaris [19] = test: Mean arterial blood pressure was determined by intraduodenal administration of two dosages of 30 mg/kg of compound in anesthetized dogs. Value was reported for experiment 1; type: functional, Canis lupus familiaris; how it was run: as §2
Canis familiaris [20] = test: Mean arterial blood pressure was determined by intraduodenal administration of two dosages of 30 mg/kg of compound in anesthetized dogs. Value was reported for experiment 2; type: functional, Canis lupus familiaris; how it was run: as §2
Canis familiaris [21] = test: Mean arterial blood pressure was determined by intraduodenal administration of two dosages of 30 mg/kg of compound in anesthetized dogs. Value was reported for experiment 3; type: functional, Canis lupus familiaris
Canis familiaris [22] = test: Mean arterial blood pressure was determined by intraduodenal administration of two dosages of 10 mg/kg of compound in anesthetized dogs. Value was reported for experiment 1; type: functional, Canis lupus familiaris; how it was run: as §2
Canis familiaris [23] = test: Mean arterial blood pressure was determined by intraduodenal administration of two dosages of 10 mg/kg of compound in anesthetized dogs. Value was reported for experiment 2; type: functional, Canis lupus familiaris; how it was run: as §2
Canis familiaris [24] = test: Mean arterial blood pressure was determined by intraduodenal administration of two dosages of 10 mg/kg of compound in anesthetized dogs. Value was reported for experiment 3; type: functional, Canis lupus familiaris
Canis familiaris [25] = organism: Canis familiaris; test: In vitro electrophysiological evaluation in canine cardiac ventricular muscle reported as maximum % change for conduction time(CT) at 0.1-10 uM concentration range; Minimal (<10% decrease or increase in CT).; type: functional, Canis lupus familiaris, Muscle tissue
How it was run: (§3)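 Canine right ventricle and papillary muscle strips in oxygenated Tyrode's solution, fitted with stimulating and recording electrodes. The extra-stimulus conduction-interval method was adapted for in vitro use. FRP and CT were read from a conduction-interval curve before and after various compound concentrations, and expressed as percent change from control. Compounds were taken from 10 mM deionized-water stock into Tyrode's. Each strip was used once as its own control.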

Canis familiaris [26] = organism: Canis familiaris; test: In vitro electrophysiological evaluation in canine cardiac ventricular muscle reported as % change for the functional refractory period (FRP) at 10 uM at concentration range of 0.1-10 uM; parameters: species or system Canis lupus familiaris, Muscle tissue; how it was run: as §3
Canis familiaris [27] = organism: Canis familiaris; test: In vitro electrophysiological evaluation in canine cardiac ventricular muscle reported as % change for conduction time(CT) at 10 uM at 0.1-10 uM concentration range; Minimal (<10% decrease or increase in CT).; type: functional, Canis lupus familiaris, Muscle tissue
Canis familiaris [28] = organism: Canis familiaris; test: In vitro electrophysiological evaluation in canine cardiac ventricular muscle reported as maximum % change for functional refractory period (FRP) at 0.1-10 uM concentration range; concentration at which it occurred is 10 uM; parameters: species or system Canis lupus familiaris, Muscle tissue; how it was run: as §3
Canis familiaris [29] = organism: Canis familiaris; test: In vitro electrophysiological evaluation in canine cardiac Purkinje fibres reported as percent change Vmax at 10 uM at concentration range of 0.1-10 uM; Minimal (<10% decrease or increase in V max).; type: functional; conditions: Canis lupus familiaris, Purkinje fiber
How it was run: (§4)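 Canine cardiac Purkinje fibres, intracellular microelectrode recording, paced at a basic cycle length of 1 s. APD95 and Vmax read simultaneously. Compound: 10 mM stock in deionized water, diluted into Tyrode's solution, tested over the stated concentration range. Each fibre used once as its own control. Result is % change from control, given at 10 µM or as the maximum with its concentration. M = <10% decrease or an increase in Vmax.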

Canis familiaris [30] = organism: Canis familiaris; test: In vitro electrophysiological evaluation in canine cardiac Purkinje fibres reported as percent change Vmax at 10 uM at concentration range of 1-100 uM.; type: functional; conditions: Canis lupus familiaris, Purkinje fiber; how it was run: as §4
Canis familiaris [31] = organism: Canis familiaris; test: In vitro electrophysiological evaluation in canine cardiac Purkinje fibres reported as percent change Vmax at 10 uM at concentration range of 1-100 uM; Minimal (<10% decrease or increase in V max).; type: functional; conditions: Canis lupus familiaris, Purkinje fiber; how it was run: as §4
Canis familiaris [32] = organism: Canis familiaris; test: In vitro electrophysiological evaluation in canine cardiac Purkinje fibres reported as percent change Vmax at concentration range of 1-100 uM; conduction block; type: functional; conditions: Canis lupus familiaris; Purkinje fiber; how it was run: as §4
Canis familiaris [33] = organism: Canis familiaris; test: In vitro electrophysiological evaluation in canine cardiac Purkinje fibres reported as percent change Vmax at concentration range of 0.1-10 uM; Minimal (<10% decrease or increase in V max).; type: functional; conditions: Canis lupus familiaris; Purkinje fiber; how it was run: as §4
Canis familiaris [34] = organism: Canis familiaris; test: In vitro electrophysiological evaluation in canine cardiac Purkinje fibres reported as % change for action potential duration at a concentration of 10 uM; type: functional, Canis lupus familiaris, Purkinje fiber; how it was run: as §4
Canis familiaris [35] = organism: Canis familiaris; test: In vitro electrophysiological activity in canine cardiac occurred is 100 uM; type: functional, Canis lupus familiaris, Heart
Canis familiaris [36] = organism: Canis familiaris; test: In vitro electrophysiological activity in canine cardiac occurred is 10 uM; type: functional, Canis lupus familiaris, Heart

Structure (SMILES): CC(=O)C(CC1C(=O)C2CCN1CC2)C(=O)c1ccc(Cl)cc1.Cl (stereo unspecified)
- HR (Canis familiaris [1]): 2%
- HR (Canis familiaris [2]): -28%
- HR (Canis familiaris [3]): -22%
- CT (Canis familiaris [4]): 9%
- CT (Canis familiaris [5]): 7%
- CT (Canis familiaris [6]): 13%
- CT (Canis familiaris [7]): 3%
- CT (Canis familiaris [8]): 0%
- CT (Canis familiaris [9]): 8%
- HR (Canis familiaris [10]): 1%
- HR (Canis familiaris [11]): -14%
- HR (Canis familiaris [12]): -15%
- LV FRP (Canis familiaris [13]): 4%
- LV FRP (Canis familiaris [14]): 11%
- LV FRP (Canis familiaris [15]): 11%
- LV FRP (Canis familiaris [16]): 1%
- LV FRP (Canis familiaris [17]): 18%
- LV FRP (Canis familiaris [18]): 15%
- Mean blood pressure (Canis familiaris [19]): -6%
- Mean blood pressure (Canis familiaris [20]): -16%
- Mean blood pressure (Canis familiaris [21]): 7%
- Mean blood pressure (Canis familiaris [22]): -5%
- Mean blood pressure (Canis familiaris [23]): -4%
- Mean blood pressure (Canis familiaris [24]): 7%
- CT (Canis familiaris [25]): <10%
- FRP (Canis familiaris [26]): 24%
- CT (Canis familiaris [27]): <10%
- FRP (Canis familiaris [28]): 24%
- Vmax (Canis familiaris [29]): < 10%
- Vmax (Canis familiaris [30]): -10%
- Vmax (Canis familiaris [31]): < 10%
- Vmax (Canis familiaris [32]): 100%
- Vmax (Canis familiaris [33]): < 10%
- APD95 (Canis familiaris [34]): 23%
- APD95 (Canis familiaris [35]): -16%
- APD95 (Canis familiaris [36]): 23%

Source: ChEMBL document CHEMBL1123566, “Synthesis and cardiac electrophysiological activity of 2- and 3-[(substituted phenyl)alkyl]quinuclidines. Structure-activity relationships” (1987)
